Data reported in ChEMBL document CHEMBL1142465, “Novel potent inhibitors of A. thaliana cytokinin oxidase/dehydrogenase” (Bioorg Med Chem, 2008).

Assays:
[1] = target: T1, Histidine kinase 3 (Arabidopsis thaliana, UniProt Q9C5U1); experiment: Activation of Arabidopsis thaliana AHK3 receptor expressed in Escherichia coli KMI001 by beta-galactosidase activity
T1 sequence (Q9C5U1 whole entry): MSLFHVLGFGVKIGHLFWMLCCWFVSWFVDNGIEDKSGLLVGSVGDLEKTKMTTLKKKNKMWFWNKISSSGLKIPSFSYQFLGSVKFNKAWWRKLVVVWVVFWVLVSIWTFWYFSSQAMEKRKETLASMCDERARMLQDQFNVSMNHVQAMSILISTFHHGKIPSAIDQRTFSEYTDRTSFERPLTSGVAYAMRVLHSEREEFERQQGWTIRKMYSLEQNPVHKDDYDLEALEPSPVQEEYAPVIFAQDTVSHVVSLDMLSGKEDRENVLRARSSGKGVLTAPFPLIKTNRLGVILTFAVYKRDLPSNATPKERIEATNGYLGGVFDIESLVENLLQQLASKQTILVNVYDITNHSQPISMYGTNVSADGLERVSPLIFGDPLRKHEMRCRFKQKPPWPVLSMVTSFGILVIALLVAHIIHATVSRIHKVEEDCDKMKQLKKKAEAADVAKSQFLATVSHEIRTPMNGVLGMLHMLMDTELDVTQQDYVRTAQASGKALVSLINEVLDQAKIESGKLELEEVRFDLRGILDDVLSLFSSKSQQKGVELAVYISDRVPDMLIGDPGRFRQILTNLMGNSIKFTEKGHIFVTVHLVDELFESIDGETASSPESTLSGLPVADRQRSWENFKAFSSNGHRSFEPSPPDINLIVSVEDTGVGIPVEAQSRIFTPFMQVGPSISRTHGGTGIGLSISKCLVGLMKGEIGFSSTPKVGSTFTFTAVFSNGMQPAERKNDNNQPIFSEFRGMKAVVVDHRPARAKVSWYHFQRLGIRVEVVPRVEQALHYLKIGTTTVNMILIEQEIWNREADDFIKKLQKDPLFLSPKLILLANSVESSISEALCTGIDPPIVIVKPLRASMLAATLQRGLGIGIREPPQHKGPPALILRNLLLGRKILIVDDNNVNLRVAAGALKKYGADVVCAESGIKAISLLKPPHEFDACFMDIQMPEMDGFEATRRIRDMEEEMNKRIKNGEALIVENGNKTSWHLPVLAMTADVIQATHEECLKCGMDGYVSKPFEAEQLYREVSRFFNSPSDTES

[2] = test system: Nicotiana tabacum; experiment: Cytokinin-like effect in tobacco assessed as stimulation of callus growth at 100 umol/L relative to 6-benzylaminopurine; assay type: functional
Outline: (§1)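 Cytokinin-dependent tobacco callus growth in 6-well plates, 3 mL MS medium per well, otherwise per published protocol. Compounds from DMSO stocks diluted into medium, final DMSO ≤0.2%. Five replicates per concentration, whole test repeated at least three times. Activity expressed relative to BAP set at 100 (reference 10^-6 M BAP) at the optimal concentration.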

[3] = test system: Amaranthus; experiment: Cytokinin-like effect in Amaranthus cotyledons assessed as dark induction of betacyanin synthesis at 100 umol/L relative to 6-benzylaminopurine; assay type: functional; settings: at 100 µM
[4] = test system: Triticum aestivum; experiment: Cytokinin-like effect in wheat assessed as retention of chlorophyll in excised leaves at 100 umol/L by senescence assay relative to 6-benzylaminopurine; assay type: functional; settings: at 100 µM
[5] = target: T2, Cytokinin dehydrogenase 2 (Arabidopsis thaliana, UniProt Q9FUJ3); experiment: Inhibition of sArabidopsis thaliana CKX2 expressed in Saccharomyces cerevisiae 23344c ura-
T2 sequence (Q9FUJ3 whole entry): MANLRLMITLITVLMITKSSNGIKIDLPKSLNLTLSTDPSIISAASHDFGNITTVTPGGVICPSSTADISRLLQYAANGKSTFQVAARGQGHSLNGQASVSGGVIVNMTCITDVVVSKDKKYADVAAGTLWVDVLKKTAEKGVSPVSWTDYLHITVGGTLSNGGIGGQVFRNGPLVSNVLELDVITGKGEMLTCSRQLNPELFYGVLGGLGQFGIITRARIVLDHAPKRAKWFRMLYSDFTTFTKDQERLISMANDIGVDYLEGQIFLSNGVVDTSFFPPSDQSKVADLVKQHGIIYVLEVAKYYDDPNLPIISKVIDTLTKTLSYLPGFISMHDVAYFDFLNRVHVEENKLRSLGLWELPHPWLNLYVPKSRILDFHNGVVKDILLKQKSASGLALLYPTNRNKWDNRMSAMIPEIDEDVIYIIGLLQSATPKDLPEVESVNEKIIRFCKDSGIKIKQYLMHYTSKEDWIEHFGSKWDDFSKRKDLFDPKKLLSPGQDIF

[6] = test system: Nicotiana tabacum; experiment: Cytokinin-like effect in tobacco assessed as stimulation of callus growth at 10 umol/L relative to 6-benzylaminopurine; assay type: functional; settings: at 10 µM
[7] = target: Histidine kinase 4 (Arabidopsis thaliana, UniProt Q9C5U0); experiment: Activation of Arabidopsis thaliana AHK4/CRE1 receptor expressed in Escherichia coli KMI001 by beta-galactosidase activity
[8] = test system: Amaranthus; experiment: Cytokinin-like effect in Amaranthus cotyledons assessed as dark induction of betacyanin synthesis at 10 umol/L relative to 6-benzylaminopurine; assay type: functional
Outline: (§2)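 Dark induction of betacyanin synthesis in Amaranthus cotyledons, per previously published protocol. Compounds from DMSO stocks diluted into medium, final DMSO ≤0.2%. Five replicates per concentration, whole test repeated at least three times. Relative activity taken at the optimal concentration against BAP set at 100 (reference 10^-5 M BAP).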

[9] = test system: Nicotiana tabacum; experiment: Cytokinin-like effect in tobacco assessed as stimulation of callus growth at 1 umol/L relative to 6-benzylaminopurine; assay type: functional; outline: as §1
[10] = test system: Nicotiana tabacum; experiment: Toxicity in tobacco assessed as inhibition of callus growth at 100 uM; settings: in vivo
Outline: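 Tobacco callus growth dose-response up to 100 µM in 6-well plates with 3 mL MS medium per well. Compounds from DMSO stocks diluted into medium, final DMSO ≤0.2%. Five replicates per concentration. Readings compared against a control treatment with no cytokinin.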

[11] = test system: Nicotiana tabacum; experiment: Cytokinin-like effect in tobacco assessed as stimulation of callus growth at 0.1 umol/L relative to 6-benzylaminopurine; assay type: functional; outline: as §1
[12] = test system: Amaranthus; experiment: Cytokinin-like effect in Amaranthus cotyledons assessed as dark induction of betacyanin synthesis at 0.1 umol/L relative to 6-benzylaminopurine; assay type: functional; outline: as §2

Sequence of Histidine kinase 4 (Q9C5U0 whole entry): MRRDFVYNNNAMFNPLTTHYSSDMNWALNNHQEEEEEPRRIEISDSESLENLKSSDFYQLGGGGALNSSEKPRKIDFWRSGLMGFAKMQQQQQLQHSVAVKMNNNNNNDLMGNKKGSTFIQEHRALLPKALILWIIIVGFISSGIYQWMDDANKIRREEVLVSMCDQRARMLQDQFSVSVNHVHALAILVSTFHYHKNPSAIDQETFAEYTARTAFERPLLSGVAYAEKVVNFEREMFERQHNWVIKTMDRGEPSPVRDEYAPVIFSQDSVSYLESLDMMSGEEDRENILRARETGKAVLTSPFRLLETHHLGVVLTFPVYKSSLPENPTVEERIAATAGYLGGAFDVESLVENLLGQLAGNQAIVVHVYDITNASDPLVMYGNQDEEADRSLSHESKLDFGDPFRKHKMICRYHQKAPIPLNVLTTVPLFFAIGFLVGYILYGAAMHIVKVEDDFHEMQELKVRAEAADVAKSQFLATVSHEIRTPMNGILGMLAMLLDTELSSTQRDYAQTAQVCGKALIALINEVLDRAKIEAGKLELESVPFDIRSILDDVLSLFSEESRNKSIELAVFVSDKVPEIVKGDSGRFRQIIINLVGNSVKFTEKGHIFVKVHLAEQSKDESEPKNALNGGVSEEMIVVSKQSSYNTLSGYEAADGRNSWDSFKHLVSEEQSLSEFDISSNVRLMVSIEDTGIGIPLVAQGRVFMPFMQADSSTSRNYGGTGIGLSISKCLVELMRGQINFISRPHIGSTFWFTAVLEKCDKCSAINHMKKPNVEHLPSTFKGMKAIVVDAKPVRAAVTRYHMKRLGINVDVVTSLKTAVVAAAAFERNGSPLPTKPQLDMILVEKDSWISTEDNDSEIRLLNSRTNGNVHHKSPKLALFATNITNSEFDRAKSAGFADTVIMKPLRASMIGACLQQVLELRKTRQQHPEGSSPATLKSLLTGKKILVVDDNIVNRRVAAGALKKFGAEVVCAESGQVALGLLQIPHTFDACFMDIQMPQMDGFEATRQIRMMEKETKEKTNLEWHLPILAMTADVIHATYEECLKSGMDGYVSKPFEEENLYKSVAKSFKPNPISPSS

SMILES	EC50 [1]	Activity [2]	Activity [3]	Activity [4]	IC50 [5]	Activity [6]	EC50 [7]	Activity [8]	Activity [9]	Activity [10]	Activity [11]	Activity [12]
c1ccc(Nc2ncnc3[nH]cnc23)cc1	> 50 µM	47%	52%	14%								
COc1ccccc1Nc1nc(Cl)nc2[nH]cnc12	33 µM		63%	29%	> 100 µM	100%						
COc1cccc(Nc2nc(N)nc3[nH]cnc23)c1			116%	16%	27 µM	71%						
Clc1ccc(Nc2nc(Cl)nc3[nH]cnc23)cc1	15.1 µM		139%	10%	25.4 µM	77%	> 50 µM					
Clc1cccc(Nc2nc(Cl)nc3[nH]cnc23)c1	10.7 µM			11.5%	3.9 µM	95%		119%				
COc1cccc(Nc2nc(F)nc3[nH]cnc23)c1	19 µM		107%	13.5%	1 µM	74%	19 µM					
Oc1cccc(Nc2nc(Cl)nc3[nH]cnc23)c1	13 µM		52%	6%	3.75 µM	111%	3.75 µM					
Oc1ccc(Nc2nc(Cl)nc3[nH]cnc23)cc1	16.5 µM	60%	47.5%	14%	> 100 µM		4.6 µM					
COc1cccc(Nc2nc(Cl)nc3[nH]cnc23)c1	21 µM		149%	11%	1.9 µM	103%	7 µM					
COc1cccc(Nc2ncnc3[nH]cnc23)c1	2.3 µM		124.5%	13%	12.4 µM	42%	31 µM					
COc1cccc(Nc2nc([N+](=O)[O-])nc3[nH]cnc23)c1		35.5%	43%	15%	14 µM							
COc1cccc(Nc2nc(SC)nc3[nH]cnc23)c1			101%	2%	> 100 µM	91%						
Oc1ccccc1Nc1nc(Cl)nc2nc[nH]c12	19 µM				> 100 µM		> 50 µM					
Fc1ccc(Nc2nc(Cl)nc3[nH]cnc23)cc1	50 µM		92%	5%	50 µM				99%	Non-toxic		
COc1cccc(Nc2nc(Cl)nc3c2ncn3C(C)C)c1			44%	5%	> 100 µM	38%						
COc1ccc(Nc2nc(Cl)nc3[nH]cnc23)cc1			60%	19%	> 100 µM	76%						
Clc1nc(Nc2ccccc2)c2nc[nH]c2n1	> 50 µM		139%	23%	80 µM				103%			
Fc1cccc(Nc2nc(Cl)nc3[nH]cnc23)c1	6 µM		147%	15%	7.5 µM		24.8 µM		101%			
COc1cccc(Nc2nc(Cl)nc3c2ncn3C)c1			69%	30%	61 µM	76%						
C/C(=C\CNc1ncnc2[nH]cnc12)CO	0.7 µM		129.6%	122%		104.6%	1.1 µM					
O=C(Nc1ccccc1)Nc1cnns1 [THIDIAZURON]	0.95 µM			108.7%	29 µM		1 µM				102.3%	121.1%
